Paper PMC4958353 (Drug Design, Development and Therapy, 2016)
≈ marks a conversion by molar mass, not a printed value.

Columns and labels:
M. tuberculosis H37Rv = assay: microplate Alamar Blue assay, in vitro anti-TB activity; assay type: cell-based; conditions: Mycobacterium tuberculosis
in vitro = conditions: human
[1] = compared with compound 10b (90.5%); cited from earlier work
[2] = pKa by reverse-phase HPLC; assay type: physicochemical
human serum albumin = human serum albumin (Homo sapiens, UniProt P02768); assay: protein binding by reverse-phase HPLC on human serum albumin column; assay type: in vitro ADME
Sequence of human serum albumin (P02768 25-609): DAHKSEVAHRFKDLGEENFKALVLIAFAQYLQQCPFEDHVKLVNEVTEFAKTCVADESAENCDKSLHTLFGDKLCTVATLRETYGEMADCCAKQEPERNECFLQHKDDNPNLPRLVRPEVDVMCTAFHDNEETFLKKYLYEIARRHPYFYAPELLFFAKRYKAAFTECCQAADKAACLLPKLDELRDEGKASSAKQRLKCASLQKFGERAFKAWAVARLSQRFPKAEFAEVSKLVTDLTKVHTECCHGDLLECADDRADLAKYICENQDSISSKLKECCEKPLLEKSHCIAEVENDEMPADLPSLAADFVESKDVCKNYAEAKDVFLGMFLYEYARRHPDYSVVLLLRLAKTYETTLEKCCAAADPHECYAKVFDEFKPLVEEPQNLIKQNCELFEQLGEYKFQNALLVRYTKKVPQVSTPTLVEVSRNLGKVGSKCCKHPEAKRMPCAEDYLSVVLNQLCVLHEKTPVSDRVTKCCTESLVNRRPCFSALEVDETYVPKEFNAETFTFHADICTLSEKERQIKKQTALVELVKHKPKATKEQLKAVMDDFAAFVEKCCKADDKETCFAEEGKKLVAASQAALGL

[3] = human liver microsomal stability; assay type: in vitro ADME; conditions: HLM incubation
How it was run: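 Test compound incubated with human liver microsomes. The percentage of parent compound remaining was read at 15 min, 30 min, 1 h and 2 h of incubation.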

Which MIC (M. tuberculosis H37Rv) does the source give for `Oc1cc(Cl)ccc1Oc1ccc(Cl)cc1Cl` [Triclosan, reference compound] here?
The MIC was 12.5 µg/mL (≈ 43.2 µM).

What about the CC50 (in vitro) of the same compound?
Its CC50 is over 300 µg/mL.

And the plasma protein binding [1]?
The plasma protein binding was “even higher than compound 10b”.

For `Cc1ccc(C(CC(=O)c2ccc(Oc3ccccc3)c(O)c2)C(N)=O)cc1` (centres unmarked) [Compound 10b, 4-(3-Hydroxy-4-phenoxyphenyl)-4-oxo-2-p-tolylbutanamide], which MIC (M. tuberculosis H37Rv) is on record?
Its MIC is 12.5 µg/mL (≈ 33.3 µM).

And the pKa [2]?
The pKa was 7.59.

And the CC50 (in vitro)?
The CC50 was over 300 µg/mL.

What about the fraction unbound (human serum albumin) of the same compound?
The fraction unbound was 0.095.

What about the Percentage remaining ([3]; 15 minutes) of the same compound?
Its Percentage remaining is 70.18%.

And the Percentage remaining ([3]; 30 minutes)?
Its Percentage remaining is 57.49%.

And the Percentage remaining ([3]; 1 hour)?
Its Percentage remaining is 50.68%.

What about the Percentage remaining ([3]; 2 hours) of the same compound?
Its Percentage remaining is 40.35%.

With `NNC(=O)c1ccncc1` [Isoniazid, reference compound] as the compound, how does the MIC (M. tuberculosis H37Rv) read?
Its MIC is 0.125 µg/mL (≈ 0.911 µM).

With `COc1ccc(C(CC(=O)c2ccc(Oc3ccccc3)c(O)c2)C(N)=O)cc1` (centres unmarked) [Compound 10c, 4-(3-Hydroxy-4-phenoxyphenyl)-2-(4-methoxyphenyl)-4-oxobutanamide] as the compound, how does the MIC (M. tuberculosis H37Rv) read?
Its MIC is 25 µg/mL (≈ 63.9 µM).

What about the CC50 (in vitro) of the same compound?
Its CC50 is 261 µg/mL (≈ 666 µM).

Which results are given for `NC(=O)C(CC(=O)c1cccc(Oc2ccccc2)c1)c1ccccc1` (centres unmarked) [Compound 5a, 4-Oxo-4-(3-phenoxyphenyl)-2-phenylbutanamide]?
MIC (M. tuberculosis H37Rv): > 100 µg/mL; CC50 (in vitro): > 300 µg/mL

Which MIC (M. tuberculosis H37Rv) does the source give for `Cc1ccc(C(CC(=O)c2cccc(Oc3ccccc3)c2)C(N)=O)cc1` (centres unmarked) [Compound 5b, 4-Oxo-4-(3-phenoxyphenyl)-2-p-tolylbutanamide] here?
The MIC was over 100 µg/mL.

And the CC50 (in vitro)?
The CC50 was over 300 µg/mL.

With `NC(=O)C(CC(=O)c1ccc(Oc2ccccc2)c(O)c1)c1ccccc1` (centres unmarked) [Compound 10a, 4-(3-Hydroxy-4-phenoxyphenyl)-4-oxo-2-phenylbutanamide] as the compound, how does the MIC (M. tuberculosis H37Rv) read?
The MIC was 20 µg/mL (≈ 55.3 µM).

What about the CC50 (in vitro) of the same compound?
The CC50 was over 300 µg/mL.
